Our source for the Kd, Activity and IC50 values is ChEMBL document CHEMBL1155549, “Sialic acid-mimic peptides as hemagglutinin inhibitors for anti-influenza therapy” (J Med Chem, 2010).

A short description of experiment [1]: Binding affinity to Influenza A virus (A/Wuhan/359/1995 (H3N2)) hemagglutininin by phage ELISA. In outline:
(§1)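 Wells coated with target (HA, WGA or anti-GM3 antibody) were blocked with 1% BSA/TBS. Phage in TBS was added for 2 h, washed with TBST and reblocked with 5% BSA/TBS. Detection used anti-fd antibody then peroxidase anti-rabbit IgG, 1 h each, with o-phenylenediamine read as ΔA at 492 nm, in triplicate. Phage concentration came from A260. Kd was from a linear plot of ΔA against phage concentration.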

Experiment [2] concerns the target Hemagglutinin (Influenza A virus (A/Puerto Rico/8/1934(H1N1)), UniProt P03452). The experiment in a line: Binding affinity to Influenza A virus (A/Puerto Rico/8/34(H1N1)) hemagglutininin by phage ELISA. In outline:
as §1

A short description of experiment [3]: Binding affinity to wheat germ agglutinin by phage ELISA. On the set-up: species or system Triticum aestivum. In short, it runs like this:
as §1

Experiment [4] has as its system Influenza A virus (A/Wyoming/03/2003(H3N2)). Put plainly: Binding affinity to Influenza A virus (A/Wyoming/03/2003 (H3N2)) hemagglutininin by avidin-biotin peroxidase complex method. In outline: (§2)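 HA was coated at 70 μg/mL overnight at 4 °C and blocked with 1% BSA/PBS. C-terminally biotinylated peptides (5-400 μM) were added for 2 h. After PBS washes, peroxidase-streptavidin was added for 1 h, and o-phenylenediamine colour was read as ΔA at 492 nm, in triplicate. Kd came from a Scatchard plot over 20-200 μM peptide.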

In experiment [5] the test system is Influenza A virus (A/New Caledonia/20/1999(H1N1)). Put plainly: Binding affinity to Influenza A virus (A/New Caledonia/20/1999 (H1N1)) hemagglutininin by avidin-biotin peroxidase complex method. In outline:
as §2

The subject of a further experiment is H3N2 subtype. The experiment in a line: Antiviral activity against Influenza A virus (A/Aichi/2/1968(H3N2)) infected in MDCK cells after 48 hrs by plaque assay. The experiment is classed as functional, organism-based. In short, it runs like this:
(§3)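 N-stearoyl peptides were serially diluted in PBS from a 2 mM stock and mixed with 50-200 pfu virus for 30 min at room temperature. The mixture was put on MDCK monolayers for 30 min at 37 °C under 5% CO2, then washed off. After 2 days, plaques were stained with crystal violet and counted. Inhibition was 100(1 - N/N0), n = 3, plotted against concentration.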

The next experiment has as its system Influenza A virus. Put plainly: Antiviral activity against Influenza A virus (A/Puerto Rico/8/34(H1N1)) infected in MDCK cells after 48 hrs by plaque assay. Format: functional, organism-based. The note with it: A/Puerto Rico/8/1934(H1N1). In short, it runs like this:
as §3

Calls of active or inactive are those of the source. No cut-off for these calls is given here. Where a SMILES comes first, the peptide text is derived from it. The star is where a group is joined. Stearoyl = CCCCCCCCCCCCCCCCCC(=O)*

Chain of Hemagglutinin (Influenza A virus (A/Puerto Rico/8/1934(H1N1)), UniProt P03452) (P03452 18-342 limits assumed): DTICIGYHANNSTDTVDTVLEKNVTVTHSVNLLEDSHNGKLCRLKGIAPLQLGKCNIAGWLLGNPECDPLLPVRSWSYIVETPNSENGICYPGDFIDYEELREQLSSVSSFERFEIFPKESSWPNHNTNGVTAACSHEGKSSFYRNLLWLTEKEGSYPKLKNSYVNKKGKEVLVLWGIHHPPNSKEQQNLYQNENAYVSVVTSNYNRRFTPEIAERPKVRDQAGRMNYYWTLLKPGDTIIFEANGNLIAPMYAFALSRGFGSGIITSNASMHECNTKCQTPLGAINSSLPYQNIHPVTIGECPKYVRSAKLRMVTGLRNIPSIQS
Chain of Hemagglutinin (Influenza A virus (A/Puerto Rico/8/1934(H1N1)), UniProt P03452) (P03452 344-565 limits assumed): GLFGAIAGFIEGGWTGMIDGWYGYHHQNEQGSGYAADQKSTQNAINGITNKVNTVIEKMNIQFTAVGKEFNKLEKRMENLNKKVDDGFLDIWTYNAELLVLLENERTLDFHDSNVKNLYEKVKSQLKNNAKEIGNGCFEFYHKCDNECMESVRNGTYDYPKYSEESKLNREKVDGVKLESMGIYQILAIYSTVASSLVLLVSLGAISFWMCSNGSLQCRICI

By Kd is commonly meant the free concentration of one partner at which half of the binding sites on the other are occupied at equilibrium, for simple one-to-one binding. Read a low Kd as higher affinity. On to `CSCC[C@H](NC(=O)[C@@H](NC(=O)[C@@H]1CCCN1C(=O)[C@H](CO)NC(=O)[C@H](CC(C)C)NC(=O)[C@H](CCCN=C(N)N)NC(=O)[C@H](C)N)[C@@H](C)O)C(=O)N[C@H](C(=O)N[C@@H](Cc1cnc[nH]1)C(=O)N1CCC[C@H]1C(=O)N[C@@H](CC(N)=O)C(=O)NCC(=O)N[C@@H](C)C(=O)N[C@@H](CCC(N)=O)C(=O)N1CCC[C@H]1C(=O)O)C(C)C`, for which the Kd in experiment [1] came to 0.0086 µM; in experiment [2], 0.0078 µM; in experiment [3], 0.016 µM.
On to `CSCC[C@H](NC(=O)[C@@H](NC(=O)[C@H](CCCNC(=N)N)NC(=O)[C@@H]1CCCN1C(=O)[C@H](CC(C)C)NC(=O)[C@H](C)NC(=O)[C@H](C)N)[C@H](C)O)C(=O)N[C@H](C(=O)N[C@@H](Cc1cnc[nH]1)C(=O)N1CCC[C@H]1C(=O)N[C@@H](CCCCN)C(=O)N1CCC[C@H]1C(=O)N[C@@H](C)C(=O)N[C@@H](CCC(N)=O)C(=O)N1CCC[C@H]1C(=O)N[C@@H](CCCCNC(=O)CCCC[C@@H]1SC[C@@H]2NC(=O)N[C@@H]21)C(N)=O)C(C)C`, for which the outcome in experiment [4] and in experiment [5] was inactive.
The term IC50 denotes the concentration needed to halve the response being measured. A high value points to lower potency. For `CCCCCCCCCCCCCCCCCC(=O)N[C@@H](C)C(=O)N[C@@H](CCCNC(=N)N)C(=O)N[C@@H](CC(C)C)C(=O)N1CCC[C@H]1C(=O)N[C@@H](CCCNC(=N)N)C(N)=O` (Stearoyl-ARLPR-NH2), the IC50 in the experiment with H3N2 subtype was found to be 1.9 µM; in the experiment on Influenza A virus, 1.6 µM.
For `CCCCCCCCCCCCCCCCCC(=O)N[C@@H](C)C(=O)N[C@@H](CCCNC(=N)N)C(=O)N[C@@H](CC(C)C)C(=O)N1CCC[C@H]1C(=O)N[C@@H](CCCNC(=N)N)C(=O)N[C@@H](CC(N)=O)C(=O)N[C@@H](CCSC)C(=O)N[C@H](C(=O)N[C@@H](Cc1cnc[nH]1)C(=O)N[C@@H](Cc1cnc[nH]1)C(=O)N[C@@H](CCCCN)C(=O)N[C@H](C(=O)N[C@@H](C)C(=O)N[C@@H](CCC(N)=O)C(=O)N1CCC[C@H]1C(N)=O)[C@@H](C)O)C(C)C` (Stearoyl-ARLPRNMVHHKTAQP-NH2) the same measures were 6.2 µM and 15 µM.
For `CCCCCCCCCCCCCCCCCC(=O)N[C@@H](C)C(=O)N[C@@H](CCCNC(=N)N)C(=O)N[C@@H](CC(C)C)C(=O)N1CCC[C@H]1C(=O)N[C@@H](CCCNC(=N)N)C(=O)N[C@@H](CO)C(=O)N[C@@H](CCSC)C(=O)N[C@H](C(=O)N[C@@H](Cc1cnc[nH]1)C(=O)N[C@@H](Cc1cnc[nH]1)C(=O)N[C@@H](CCCCN)C(=O)N1CCC[C@H]1C(=O)N[C@@H](C)C(=O)N[C@@H](CCC(N)=O)C(=O)N1CCC[C@H]1C(N)=O)C(C)C` (Stearoyl-ARLPRSMVHHKPAQP-NH2), in that order: 8.9 µM and 22 µM.
For `CCCCCCCCCCCCCCCCCC(=O)N[C@@H](C)C(=O)N[C@@H](CCCNC(=N)N)C(=O)N[C@@H](CC(C)C)C(=O)N1CCC[C@H]1C(=O)N[C@@H](CCCNC(=N)N)C(=O)N[C@H](C(=O)N[C@@H](CC(C)C)C(=O)N[C@H](C(=O)N[C@@H](Cc1cnc[nH]1)C(=O)N1CCC[C@H]1C(=O)N[C@@H](CCCCN)C(=O)N[C@@H](Cc1cnc[nH]1)C(=O)N[C@@H](C)C(=O)N[C@@H](CCC(N)=O)C(=O)N[C@@H](C)C(N)=O)C(C)C)[C@@H](C)O` (Stearoyl-ARLPRTLVHPKHAQA-NH2), in that order: 7.6 µM and 13.5 µM.
For the compound `CCCCCCCCCCCCCCCCCC(=O)N[C@@H](C)C(=O)N[C@@H](CCCNC(=N)N)C(=O)N[C@@H](CC(C)C)C(=O)N1CCC[C@H]1C(=O)N[C@@H](CCCNC(=N)N)C(=O)N[C@H](C(=O)N[C@@H](CCSC)C(=O)N[C@H](C(N)=O)C(C)C)[C@@H](C)O` (Stearoyl-ARLPRTMV-NH2), the IC50 is 3 µM in the experiment on H3N2 subtype and 4.2 µM in the experiment with Influenza A virus.
For `CCCCCCCCCCCCCCCCCC(=O)N[C@@H](C)C(=O)N[C@@H](CCCNC(=N)N)C(=O)N[C@@H](CC(C)C)C(=O)N1CCC[C@H]1C(=O)N[C@@H](CCCNC(=N)N)C(=O)N[C@H](C(=O)N[C@@H](CCSC)C(=O)N[C@H](C(=O)N[C@@H](Cc1cnc[nH]1)C(=O)N1CCC[C@H]1C(=O)N[C@@H](CCCCN)C(=O)N1CCC[C@H]1C(=O)N[C@@H](C)C(=O)N[C@@H](CCC(N)=O)C(=O)N1CCC[C@H]1C(N)=O)C(C)C)[C@@H](C)O` (Stearoyl-ARLPRTMVHPKPAQP-NH2), in that order: 11 µM and 15 µM.
For `CCCCCCCCCCCCCCCCCC(=O)N[C@@H](C)C(=O)N[C@@H](CCCNC(=N)N)C(=O)N[C@@H](CC(C)C)C(=O)N1CCC[C@H]1C(=O)N[C@@H](CCCNC(=N)N)C(=O)N[C@H](C(=O)N[C@@H](CCSC)C(=O)N[C@H](C(=O)N[C@@H](Cc1cnc[nH]1)C(=O)N1CCC[C@H]1C(=O)N[C@@H](CCCCN)C(=O)N[C@H](C(=O)N[C@@H](C)C(=O)N[C@@H](Cc1cnc[nH]1)C(=O)N[C@@H](CCC(N)=O)C(N)=O)[C@@H](C)O)C(C)C)[C@@H](C)O` (Stearoyl-ARLPRTMVHPKTAHQ-NH2), in that order: 8 µM and 13 µM.
For `CCCCCCCCCCCCCCCCCC(=O)N[C@@H](C)C(=O)N[C@@H](CCCNC(=N)N)C(=O)N[C@@H](CC(C)C)C(=O)N1CCC[C@H]1C(=O)N[C@@H](CCCNC(=N)N)C(=O)N[C@H](C(=O)N[C@@H](CCSC)C(=O)N[C@H](C(=O)N[C@@H](Cc1cnc[nH]1)C(=O)N[C@@H](CO)C(=O)N[C@@H](CCCCN)C(=O)N1CCC[C@H]1C(=O)N[C@@H](C)C(=O)N[C@@H](CCC(N)=O)C(=O)N1CCC[C@H]1C(=O)O)C(C)C)[C@@H](C)O` (Stearoyl-ARLPRTMVHSKPAQP-OH) the same measures were 6.8 µM and 41 µM.
In the experiment with Influenza A virus, `CCCCCCCCCCCCCCCCCC(=O)N[C@@H](C)C(=O)N[C@@H](CCCNC(=N)N)C(=O)N[C@@H](CC(C)C)C(=O)N[C@@H](CO)C(=O)N1CCC[C@H]1C(=O)N[C@H](C(=O)N[C@@H](CCSC)C(=O)N[C@H](C(=O)N[C@@H](Cc1cnc[nH]1)C(=O)N1CCC[C@H]1C(=O)N[C@@H](CC(N)=O)C(=O)NCC(=O)N[C@@H](C)C(=O)N[C@@H](CCC(N)=O)C(=O)N1CCC[C@H]1C(N)=O)C(C)C)[C@@H](C)O` (Stearoyl-ARLSPTMVHPNGAQP-NH2) gave an IC50 greater than 1000 µM.
In the case of `CCCCCCCCCCCCCCCCCC(=O)N[C@@H](CCCNC(=N)N)C(=O)N[C@H](C(=O)N[C@@H](CCSC)C(=O)N[C@H](C(=O)N[C@@H](Cc1cnc[nH]1)C(=O)N1CCC[C@H]1C(=O)N[C@@H](CCCCN)C(N)=O)C(C)C)[C@@H](C)O` (Stearoyl-RTMVHPK-NH2), the IC50 in the experiment with H3N2 subtype was 11 µM; in the experiment with Influenza A virus it was greater than 100 µM.
For `CCCCCCCCCCCCCCCCCC(=O)N[C@H](C(=O)N[C@@H](CCCNC(=N)N)C(=O)N[C@@H](CC(C)C)C(=O)N1CCC[C@H]1C(=O)N[C@@H](CCCNC(=N)N)C(=O)N[C@H](C(=O)N[C@@H](CCSC)C(=O)N[C@@H](CC(C)C)C(=O)N[C@@H](Cc1cnc[nH]1)C(=O)N[C@@H](Cc1cnc[nH]1)C(=O)N[C@@H](CCCCN)C(=O)N1CCC[C@H]1C(=O)N[C@@H](C)C(=O)N[C@@H](CCC(N)=O)C(=O)N[C@@H](C)C(N)=O)[C@@H](C)O)[C@@H](C)O` (Stearoyl-TRLPRTMLHHKPAQA-NH2) the same measures were 10 µM and 5.1 µM.
For `CCCCCCCCCCCCCCCCCC(=O)N[C@H](C(=O)N[C@@H](Cc1cnc[nH]1)C(=O)N1CCC[C@H]1C(=O)N[C@@H](CCCCN)C(=O)N1CCC[C@H]1C(=O)N[C@@H](C)C(=O)N[C@@H](CCC(N)=O)C(=O)N1CCC[C@H]1C(N)=O)C(C)C` (Stearoyl-VHPKPAQP-NH2), in that order: 59 µM and 10 µM.
For `CCCCCCCCCCCCCCCCCC(=O)N[C@H](C(=O)N[C@@H](CCSC)C(=O)N[C@H](C(=O)N[C@@H](CCCNC(=N)N)C(=O)N1CCC[C@H]1C(=O)N[C@@H](CC(C)C)C(=O)N[C@@H](CCCNC(=N)N)C(=O)N[C@@H](C)C(N)=O)[C@@H](C)O)C(C)C` (Stearoyl-VMTRPLRA-NH2) the same measures were greater than 100 µM and greater than 100 µM.
In the case of H-EPYGFIAFSRAAHSP-OH, the Kd in experiment [1] came out at 0.02 µM; in experiment [2], 0.03 µM; in experiment [3], 0.03 µM.
Take H-GRPPDSVFRSRGWLS-OH: the Kd in experiment [1] turned out to be 0.0089 µM; in experiment [2] it was 0.011 µM; in experiment [3], 0.02 µM.
For H-GRVPVFGLSPLFKVE-OH, the Kd was 0.016 µM in experiment [1], 0.0078 µM in experiment [2] and 0.019 µM in experiment [3].
The compound “H-IDIAFSSLALADISR-OH [IDIAFSSLALADISR] [listing 1 of 2 here]” came in with a Kd in experiment [2] of 0.019 µM.
In the case of “H-IDIAFSSLALADISR-OH [IDIAFSSLALADISR] [listing 2 of 2 here]”, the equilibrium dissociation constant (Kd) in experiment [1] came out at 0.013 µM; in experiment [3], 0.03 µM.
